Data set [1] is described as follows: melting temperature; fluorescence melt of hairpins on a sequencing array, two-state fit, raised by 9.35 °C to match UV melts. As to conditions: sodium 0.088 M. Put shortly: (§1)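 With Cy3 and quencher oligos annealed, library hairpins on a sequenced MiSeq flow cell were imaged for Cy3 fluorescence in 50 mM Na-HEPES pH 8.0, 25 mM NaCl, in 2.5 °C steps up to 60 °C. Melting temperature and folding enthalpy were derived from bootstrapped two-state fits of signals normalised to pre-quench Cy3 and to control constructs. Four replicates were combined by inverse variance, with fitted temperatures raised by 9.35 °C to match UV melts.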

A short description of data set [2]: folding enthalpy; higher = less favourable; fluorescence melt of hairpins on a sequencing array, two-state fit. Particulars: sodium 0.088 M. Put shortly:
as §1

Consider GCGTCGTAACGC ((((....)))), for which the Tm in data set [1] turned out to be 55.3 °C. In data set [2], the folding enthalpy is -89.6 kJ/mol.

For the sequence GCGTCGTTACGC ((((....)))), in data set [1], the Tm turned out to be 52.6 °C. The folding enthalpy in data set [2] is -91.1 kJ/mol.

In the case of GCGTCTCAACGC ((((....)))), the Tm in data set [1] was 56.6 °C. Besides, the folding enthalpy in data set [2] is -85.1 kJ/mol.

GCGTCTGGAAACGGACGC (((((.(....).))))): in data set [1], the Tm was determined as 64.3 °C. Besides, the folding enthalpy in data set [2] was -203 kJ/mol.

With GCGTCTTAACGC ((((....)))), the Tm in data set [1] was determined as 57.5 °C. In data set [2], the folding enthalpy is -110 kJ/mol.

On to GCGTGAATACGC ((((....)))), for which, in data set [1], the Tm was determined as 61.2 °C. Further, in data set [2], the folding enthalpy was -131 kJ/mol.

Regarding GCGTGACGACGC ((((....)))), the Tm in data set [1] stood at 56.8 °C. For the same sequence, the folding enthalpy in data set [2] is -114 kJ/mol.

For GCGTGATACGC ((((...)))), the Tm in data set [1] amounted to 55.4 °C. For the same sequence, the folding enthalpy in data set [2] was -92.8 kJ/mol.

For GCGTGCACACGC ((((....)))), the Tm in data set [1] came out at 68 °C. Besides, the folding enthalpy in data set [2] is -107 kJ/mol.

As to GCGTGCCTACGC ((((....)))), in data set [1], the Tm came to 57 °C. For the same sequence, the folding enthalpy in data set [2] is -115 kJ/mol.

Consider GCGTGCGAAAGCAACCGC ((((((....)))..))), for which, in data set [1], the Tm stood at 53.7 °C. The folding enthalpy in data set [2] was -77.7 kJ/mol.

Take GCGTGCGAAAGCAATCGC ((((((....)))..))): in data set [1], the Tm was found to be 52.7 °C. The folding enthalpy in data set [2] was -94.5 kJ/mol.

Turning to GCGTGCGAAAGCAGCCGC ((((((....)))..))), the Tm in data set [1] worked out at 55.2 °C. Further, the folding enthalpy in data set [2] is -79.5 kJ/mol.

Take GCGTGCGAAAGCATACGC ((((((....)))..))): the Tm in data set [1] was 63.9 °C. The folding enthalpy in data set [2] was -121 kJ/mol.

As for GCGTGCGCACGC ((((....)))), the Tm in data set [1] came to 62.2 °C. For the same sequence, the folding enthalpy in data set [2] is -191 kJ/mol.

Turning to GCGTGCGGAAACGCGTGC ((..(((....)))..)), in data set [1], the Tm came to 53.5 °C. Moreover, the folding enthalpy in data set [2] is -116 kJ/mol.

Turning to GCGTGCTACGC ((((...)))), the Tm in data set [1] was found to be 62 °C. Also, the folding enthalpy in data set [2] is -78.4 kJ/mol.

Turning to GCGTGCTCACGC ((((....)))), the Tm in data set [1] stood at 58.6 °C. Also, the folding enthalpy in data set [2] was -105 kJ/mol.

In the case of GCGTGGCACGC ((((...)))), the Tm in data set [1] was 56.8 °C. For the same sequence, the folding enthalpy in data set [2] is -133 kJ/mol.

As to GCGTGGCCGAAAGGCCGC (((..(((....)))))), in data set [1], the Tm was determined as 57.2 °C. Further, the folding enthalpy in data set [2] was -38.4 kJ/mol.

GCGTGGCGAAAGCATCGC (((..((....))..))): in data set [1], the Tm came to 62.1 °C. Further, in data set [2], the folding enthalpy was -133 kJ/mol.

As to GCGTGGCTACGC ((((....)))), the Tm in data set [1] worked out at 58.5 °C. In addition, the folding enthalpy in data set [2] is -97.9 kJ/mol.

In the case of GCGTGGGACGC ((((...)))), the Tm in data set [1] came out at 52.4 °C. Also, the folding enthalpy in data set [2] was -70.8 kJ/mol.

GCGTGGGGAAACCCATGC ((.((((....)))).)): the Tm in data set [1] was 57.9 °C. Besides, in data set [2], the folding enthalpy was -177 kJ/mol.

Turning to GCGTGGGGAAACCCGCGC (((.(((....))).))), the Tm in data set [1] was 69 °C. The folding enthalpy in data set [2] is -187 kJ/mol.

On to GCGTGGTACGC ((((...)))), for which the Tm in data set [1] amounted to 56.3 °C. In addition, in data set [2], the folding enthalpy is -85.8 kJ/mol.

As for GCGTGGTCACGC ((((....)))), the Tm in data set [1] came out at 57.5 °C. Also, the folding enthalpy in data set [2] was -110 kJ/mol.

Consider GCGTGGTTACGC ((((....)))), for which, in data set [1], the Tm came out at 54.9 °C. In addition, in data set [2], the folding enthalpy was -90.8 kJ/mol.

As for GCGTGTCGAAAGACCCGC (((.(((....))).))), the Tm in data set [1] amounted to 58 °C. Further, in data set [2], the folding enthalpy is -176 kJ/mol.

GCGTGTCGAAAGACTCGC (((.(((....))).))): in data set [1], the Tm was 63.9 °C. For the same sequence, the folding enthalpy in data set [2] was -189 kJ/mol.

For GCGTGTGGAAACACGTGC ((..(((....)))..)), in data set [1], the Tm came to 63.1 °C. The folding enthalpy in data set [2] is -79.8 kJ/mol.

GCGTGTGGAAACGTACGC ((((..(....)..)))): in data set [1], the Tm was determined as 50.1 °C. For the same sequence, the folding enthalpy in data set [2] was -138 kJ/mol.

Turning to GCGTGTTTACGC ((((....)))), the Tm in data set [1] was determined as 55 °C. The folding enthalpy in data set [2] was -126 kJ/mol.

On to GCGTTAAGACGC ((((....)))), for which the Tm in data set [1] is 54 °C. For the same sequence, the folding enthalpy in data set [2] is -93.8 kJ/mol.

Regarding GCGTTAGGAAACTAGCGC (((.(((....))).))), the Tm in data set [1] was determined as 52.4 °C. The folding enthalpy in data set [2] is -196 kJ/mol.

On to GCGTTATTACGC ((((....)))), for which the Tm in data set [1] is 53.9 °C. In data set [2], the folding enthalpy was -109 kJ/mol.

For GCGTTCCAACGC ((((....)))), the Tm in data set [1] worked out at 55.6 °C. Further, in data set [2], the folding enthalpy was -116 kJ/mol.

With GCGTTCCCACGC ((((....)))), in data set [1], the Tm turned out to be 51.9 °C. In data set [2], the folding enthalpy is -97.8 kJ/mol.

On to GCGTTCCCGAAAGGGCGC (((..(((....)))))), for which the Tm in data set [1] came out at 53.9 °C. Further, in data set [2], the folding enthalpy was -114 kJ/mol.

The record behind these values is the array DNA melting data of Ke et al. (doi:10.1101/2024.01.08.574731).
